An excerpt weighted towards active compounds, which were near 2.4% of everything screened.
p-CIP stab down: lowers stability of the mouse p/CIP coactivator protein; F442A p/CIP-EGFP cells, EGFP fluorescence, 16 h; 290,000 tested, 0.01% active; AID 1984; decrease of EGFP signal, % at 10 µM; Q05BA5;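 active means EGFP signal decrease of at least 30% at 10 µM or well 3 SD below plate mean, unless failing retest; inactive means the rest, including hits failing retest or dose response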
T cruzi repl: T. cruzi replication inhibition; T. cruzi beta-gal in NIH3T3, luminescence, 90 h; inhibition, % (test concentration not listed); AID 1885; 300,000 tested, 1.4% active;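 active means mean inhibition across valid replicates above about 55%, limit read from the data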;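 further: signal also drops with host cell toxicity which is not excluded here; higher percent means less beta-gal luminescence so fewer parasites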
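System: mouse NIH/3T3 fibroblasts infected with β-gal-expressing T. cruzi Tulahuen C4 / Input: NIH/3T3 cells, 5,000 per well / Buffer or medium: Low-serum DMEM with 2% FBS / Probe or stimulus: 5000 reporter trypomastigotes per well / Schedule: ≥90 h infection period, 3 h prior cell attachment / Measured by: GalScreen luminescence, 60 min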
Cardio protect: myocardial damage modulation in H9c2 cells; H9c2 cardiomyocytes, H2O2 injury protection, ATPLite, 2 h; protection from H2O2 cell death, % at 20 µM; 360,000 tested, 0.63% active; AID 588492;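 active means compounds giving at least 50% protection of heart cells from peroxide-induced death in the single-dose screen, raw or plate-pattern-corrected value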
GASC-1 inh: blocks human GASC-1 demethylase activity | AID 2099 | GST-JMJD2C(1-420) H3K9me3 demethylation, DELFIA europium | Q9H3R0 | 330,000 tested, 0.069% active | inhibition, % at 2.35 µM;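 active means more than half of a compound's replicate wells show inhibition beyond 50%, single wells judged on their own value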;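 further: signal counts dimethyl H3K9 product captured on neutravidin plate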
Target sequence (Q9H3R0 1-420 limits assumed): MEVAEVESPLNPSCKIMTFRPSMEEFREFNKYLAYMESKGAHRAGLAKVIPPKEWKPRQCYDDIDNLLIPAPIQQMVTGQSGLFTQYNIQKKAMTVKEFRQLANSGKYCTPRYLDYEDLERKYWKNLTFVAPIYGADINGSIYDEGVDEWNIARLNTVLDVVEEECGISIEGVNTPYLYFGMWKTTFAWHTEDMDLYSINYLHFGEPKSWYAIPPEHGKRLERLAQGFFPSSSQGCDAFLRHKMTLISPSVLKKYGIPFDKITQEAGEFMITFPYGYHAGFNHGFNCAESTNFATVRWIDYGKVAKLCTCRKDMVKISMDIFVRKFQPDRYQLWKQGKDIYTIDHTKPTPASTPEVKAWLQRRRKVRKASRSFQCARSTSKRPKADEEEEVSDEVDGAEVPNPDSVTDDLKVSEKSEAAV
CTSL1 counter: blocks F. hepatica cathepsin L1 in PFM18AAP counter-screen. 300,000 tested, 0.49% active. recombinant F. hepatica cathepsin L1, Z-Leu-Arg-MCA fluorescence. inhibition, % at 5.96 µM;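 active means inhibition above the mean of all tested compounds plus 3 SD, set per screening campaign, cut at about 17% in these data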
PP5 inh: blocks human protein phosphatase 5 activity; P53041; purified PP5c, OMFP substrate fluorescence; inhibition, % at 6.7 µM; 320,000 tested, 0.18% active;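 active means inhibition above the campaign's mean inhibition across all tested compounds plus 3 SD, cut at about 9.5% in these data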
Numbers stand for hits; - = inactive; ? = inconclusive; . = not tested or not shown.

SMILES | p-CIP stab down | T cruzi repl | Cardio protect | GASC-1 inh | CTSL1 counter | PP5 inh
COc1ccccc1CCNC(=O)c1ccc2nc[nH]c2c1 | - | - | - | - | - | -
O=C(CC[C@H]1O[C@@H](n2cnc3c(NC(=O)c4ccccc4)ncnc32)[C@H](O)[C@@H]1O)N[C@@H](CO)Cc1c[nH]c2ccccc12 | . | . | - | . | . | .
COC(=O)c1[nH]c2cc(OC)c(OC)cc2c1/C=N/Nc1ccccc1 | - | - | 75.2 | - | - | -
CCCOc1ccc(N2C(=O)CC(N(Cc3ccc(OC)cc3)C(=S)Nc3ccccc3)C2=O)cc1 (configuration not stated) | - | - | - | - | - | -
O=C(Nc1ccc(NS(=O)(=O)c2ccc([N+](=O)[O-])cc2)cc1)c1ccco1 | - | - | - | - | - | -
O=C(CSc1nnnn1-c1ccccc1)CC(=O)Nc1ccc(Cl)cc1 | - | - | - | . | 24 | -
CCOC(=O)CSc1nc2ccccc2c(=O)[nH]1 | - | - | 58 | - | - | -
O=C(NCCCn1ccnc1)c1sc2cccc(F)c2c1Cl | - | 64.0 | - | - | - | -
CN1CCC(N(C)C(=O)c2ccc(Cl)c(S(=O)(=O)N3CCc4ccccc43)c2)CC1 | . | . | - | - | . | .
COc1ccc(N=Cc2sc(O)c3ccccc23)cc1 | - | - | 50.6 | - | - | -
COC1Cc2ccccc2N(C(N)=O)c2ccccc21 (configuration not stated) | . | - | - | - | - | -
O=C(Cn1[nH]c(=O)c2ccccc2c1=O)OCC(=O)N1CCc2ccccc2C1 | - | - | 90 | - | - | -
Cc1ncc(CO)c(/C=N/NC(=O)c2cc(O)c(O)c(O)c2)c1O | - | - | . | ? | . | .
CC(C)CNC(=O)[C@H](Cc1ccccc1)NC(=O)c1cccs1 | - | - | - | - | - | -
CCn1c(COc2ccccc2OC)nnc1SCC(=O)NC1CCCC1 | - | - | - | - | - | -
O=C(Nc1ccncc1)Nc1cccc(Cl)c1 | - | - | - | - | - | -
CCOc1ccc2[nH]c(=O)c(CN(Cc3cccs3)C(CC)c3nnnn3C(C)(C)CC)cc2c1 (configuration not stated) | - | - | 67.0 | - | . | .
Cc1cc(=O)c(C(=O)O)nn1-c1ccccc1Cl | - | - | - | - | - | -
COc1ccc(S(=O)(=O)N2CCCC2=O)cc1N(C)S(C)(=O)=O | - | - | - | - | . | .
O=C(NCCNc1ccc([N+](=O)[O-])cc1C(F)(F)F)c1ccccc1 | - | - | - | 52 | - | -
Cc1cccc(NC(=O)c2oc3ccc(S(=O)(=O)N4CCOCC4)cc3c2C)c1C | - | - | 76 | - | - | -
Cc1cc(C)c(S(=O)(=O)c2c(C)cccc2C)c(Cl)n1 | - | - | - | - | - | -
CCC(=O)Nc1ccc(Nc2nc(C)c([N+](=O)[O-])c(Nc3ccc(NC(=O)CC)cc3)n2)cc1 | - | - | 70 | - | - | -
CCC12C(=O)C(CC)(C(c3ccccc3)=C1c1ccccc1)[C@@H]1C(=O)N(c3ccc(C)cc3)C(=O)C12 (some centres not stated) | - | 57 | - | - | - | -
COc1ccc(Cn2c(SCc3cc(C)ccc3C)nc3cc(OC)c(OC)cc3c2=N)cc1 | - | 59 | - | - | - | -
SMILES | p-CIP stab down | T cruzi repl | Cardio protect | GASC-1 inh | CTSL1 counter | PP5 inh
COc1ccccc1C(=O)Oc1ccc2ccc(=O)oc2c1 | - | - | - | - | - | -
c1ccc(CCN2CCN(c3ncnc4c3cnn4-c3ccccc3)CC2)cc1 | - | 64.3 | - | - | - | -
COc1cc(-c2nnc(SCc3cc(=O)oc4cc(O)c(O)cc34)o2)cc(OC)c1OC | - | - | 81.2 | - | - | -
COc1cccc(/C=C2/C(=O)NN(c3ccc(Br)cc3)C2=O)c1O | - | - | 51.9 | - | . | .
O=C(O)C1C2CCC(O2)C1C(=O)Nc1ccc(Cl)cc1F (configuration not stated) | - | - | - | - | - | 69.2
Cn1c(CS/C(N)=N/N=C/c2ccccc2)c(Br)c(=O)n1-c1ccccc1 | - | - | - | - | 37 | -
COc1ccc(NC(=O)CCC(=O)c2cc(C)sc2C)cc1 | . | . | - | . | . | .
COc1ccc(S(=O)(=O)NCC(c2cccnc2)N2CCN(C)CC2)cc1C (configuration not stated) | - | - | - | - | - | -
O=C(NNC(=O)c1ccccc1Cl)c1ccccc1Cl | - | - | - | - | - | -
N#CCC(=O)N/N=C/c1c(-c2ccccc2)n(-c2ccccc2)c2ccccc12 | - | - | - | - | - | -
CCCn1c2c(c(O)c(C(=O)Nc3ccc(OC)cc3)c1=O)CCCC2 | - | 61.2 | - | - | - | -
CCCNC(=O)C1(C)CCN(Cc2cc(C(F)(F)F)ccc2Cl)C1 (configuration not stated) | . | . | - | . | . | .
Cc1ccc(NS(=O)(=O)c2ccc(NC(=O)c3ccccc3C(=O)O)cc2)cc1C | . | - | - | - | - | -
CCc1ccc(NC(=O)COC(=O)Cn2cnc3ccccc32)cc1 | . | . | - | . | . | .
CN(C(=O)c1ccc(NC(=O)Cc2cccc(NC(=O)C3CCN(C(=O)C4CC4)CC3)c2)cc1)C1CC1 | . | . | - | . | . | .
Cc1oc2c(CN3CCCCC3C)c(O)ccc2c(=O)c1-c1ccccc1 (configuration not stated) | - | - | - | - | - | -
O=C(CCc1nc2ccccc2c(=O)[nH]1)N1CCN(S(=O)(=O)c2cccc(F)c2)CC1 | - | - | 52 | - | - | -
CCN(Cc1ccccc1)C(=O)c1cc2c(=O)oc3ccc(C)cc3c2s1 | - | - | 97.4 | - | - | -
CCOC(=O)c1nc(Nc2cc(Cl)ccc2OC)c2ccccc2n1 | - | - | - | - | - | -
COc1ccc(-c2oc3c(OC)c(OC)c(OC)c(O)c3c(=O)c2OC)cc1OC | - | - | 72 | - | - | -
Cc1ccc(-c2nn3c(C)nnc3s2)cc1NC(=O)c1ccc(-c2ccc(Cl)cc2Cl)o1 | - | . | - | . | - | -
COc1ccccc1OCC(=O)N/N=C/c1cccc2cccnc12 | - | - | 65 | - | - | -
CCOc1ccc(NC(=O)C(C)Oc2ccccc2C(=O)Nc2ccc(C)c(Cl)c2)cc1 (configuration not stated) | - | 72 | - | - | - | -
Clc1cccc(OCCCn2ccnc2)c1 | - | - | - | - | - | -
COc1cccc(NC(=O)NC2(C(F)(F)F)Oc3ccccc3O2)c1 | - | - | 75.0 | - | - | -
SMILES | p-CIP stab down | T cruzi repl | Cardio protect | GASC-1 inh | CTSL1 counter | PP5 inh
O=[N+]([O-])c1ccc2c(c1)-c1ccccc1C2O (configuration not stated) | . | . | - | . | . | .
CC(C)(C)OC(=O)N1CCC[C@H]1c1nnc(SCC(=O)Nc2ccc(Br)cc2)o1 | - | - | 60 | - | - | -
COc1ccc(NS(=O)(=O)c2cn(C)cn2)cc1OC | - | - | - | - | - | -
N#CC1(NC(=O)Cn2ncc(Cl)c(Cl)c2=O)CCCCC1 | . | 62.7 | - | - | - | -
O=C(/C=C/c1ccc(Br)cc1)c1ccc(NC2=NCCCS2)cc1 | - | - | - | - | - | -
O=C1NC[C@H](c2ccccc2)OC(=O)[C@@H](Cc2ccc(F)cc2)CC/C=C/C[C@H]1CC(=O)N(CCO)Cc1ccccc1 | . | . | 85.9 | - | . | .

Compound activity from PubChem BioAssay.
